Test results taken from ChEMBL document CHEMBL1125339, “Copyrine alkaloids: synthesis, spectroscopic characterization, and antimycotic/antimycobacterial activity of A- and B-ring-functionalized sampangines” (1992).
Converted amounts (≈) assume the structure as drawn.

How the values were obtained:
Cryptococcus neoformans = test: In vitro antifungal activity against Cryptococcus neoformans ATCC 32264.
[1] = test system: Mycobacterium intracellulare; test: In vitro anti-mycobacterial activity against Mycobacterium intracellular ATCC 23068.; format: functional
Outline: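 Organism grown on Lowenstein-Jensen medium for 48 h at 37 °C. Active compounds from the agar-well screen (1 mg/mL, zone >4 mm) go to 2-fold serial broth dilution in Mueller-Hinton broth. 10 μL loop inoculum per tube, 37 °C for 72 h. MIC is the lowest concentration inhibiting growth. Rifampin is the positive control. Replicate evaluations.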

Candida albicans = test: In vitro antifungal activity against Candida albicans B311.; format: functional
Outline: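 Cells grown 24 h at 37 °C in Sabouraud dextrose broth, centrifuged, washed and resuspended in 0.9% saline at 10^6 CFU/mL (hemacytometer). MIC by 2-fold serial dilution in yeast nitrogen broth with a 10 μL loop inoculum. Incubation at 37 °C, read at 24 and 48 h. MIC is the lowest inhibitory concentration. Amphotericin B is the control. Replicate evaluations.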

Aspergillus fumigatus = test: In vitro antifungal activity against Aspergillus fumigatus ATCC 26934.; format: functional
Outline: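 Inoculum is a surface-growth suspension from agar slants in sterile water. Compounds active in the agar-well diffusion screen (1 mg/mL, zone >4 mm) are tested by 2-fold serial dilution in Sabouraud dextrose broth. 10 μL loop inoculum, 30 °C, read at 48 and 72 h. MIC is the lowest growth-inhibiting concentration. Amphotericin B is the control. Replicate evaluations.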

Row | Compound | MIC (Cryptococcus neoformans) [mg/L] | MIC [1] [mg/L] | MIC (Candida albicans) [mg/L] | MIC (Aspergillus fumigatus) [mg/L]
1 | Cc1c2c(nc3ccccc13)C(=O)c1ccccc1C2=O | 25 (≈ 91.5 µM) | 1.56 (≈ 5.71 µM) | 25 (≈ 91.5 µM) | 
2 | CCOc1nc2c3c(nccc3c1Br)-c1ccccc1C2=O | 25 (≈ 70.4 µM) | 25 (≈ 70.4 µM) |  | 
3 | [N-]=[N+]=Nc1cnc2c3c(nccc13)-c1ccccc1C2=O | 6.25 (≈ 22.9 µM) |  | 25 (≈ 91.5 µM) | 
4 | O=C1c2ccccc2-c2nccc3c(Br)cnc1c23 | 0.1 (≈ 0.321 µM) | 3.12 (≈ 10 µM) | 3.12 (≈ 10 µM) | 50 (≈ 161 µM)
5 | Cc1cnc2c3c(nccc13)C(=O)c1ccccc1-2 | 0.39 (≈ 1.58 µM) | 0.39 (≈ 1.58 µM) | 0.39 (≈ 1.58 µM) | 0.78 (≈ 3.17 µM)
6 | COc1cnc2c3c(nccc13)C(=O)c1ccccc1-2 | 0.78 (≈ 2.97 µM) | 1.56 (≈ 5.95 µM) | 1.56 (≈ 5.95 µM) | 0.78 (≈ 2.97 µM)
7 | CCc1ccnc2c1C(=O)c1ccccc1C2=O | 3.12 (≈ 13.2 µM) | 12.5 (≈ 52.7 µM) | 100 (≈ 421 µM) | 
8 | Cc1ccnc2c1C(=O)c1ccccc1C2=O [CLEISTOPHOLINE] | 1.56 (≈ 6.99 µM) | 12.5 (≈ 56 µM) | 12.5 (≈ 56 µM) | 100 (≈ 448 µM)
9 | CO[C@H]1/C=C/O[C@@]2(C)Oc3c(C)c(O)c4c(O)c(c(/C=N/N5CCN(C)CC5)c(O)c4c3C2=O)NC(=O)/C(C)=C\C=C\[C@H](C)[C@H](O)[C@@H](C)[C@@H](O)[C@@H](C)[C@H](OC(C)=O)[C@@H]1C [RIFAMPIN] |  | 0.78 (≈ 0.948 µM) |  | 
10 | O=C1c2ccccc2-c2nccc3ccnc1c23 [SAMPANGINE] | 0.78 (≈ 3.36 µM) | 0.78 (≈ 3.36 µM) | 1.56 (≈ 6.72 µM) | 1.56 (≈ 6.72 µM)

Continued by falling MIC (Cryptococcus neoformans), values first:

Row | MIC (Cryptococcus neoformans) [mg/L] | MIC [1] [mg/L] | MIC (Candida albicans) [mg/L] | MIC (Aspergillus fumigatus) [mg/L] | Compound
11 | 25 (≈ 101 µM) |  | 100 (≈ 404 µM) |  | Nc1cnc2c3c(nccc13)-c1ccccc1C2=O
12 | 1.56 (≈ 5.95 µM) | 3.12 (≈ 11.9 µM) | 3.12 (≈ 11.9 µM) |  | COc1cnc2c3c(nccc13)-c1ccccc1C2=O
13 | 1.56 (≈ 5.53 µM) | 0.39 (≈ 1.38 µM) | 0.39 (≈ 1.38 µM) | 0.39 (≈ 1.38 µM) | O=C1c2ccccc2-c2nccc3c2c1nc1ccccc13 [BENZOSAMPANGINE]
14 | 0.39 (≈ 0.422 µM) |  | 0.78 (≈ 0.844 µM) | 0.39 (≈ 0.422 µM) | C[C@@H]1[C@H](O)[C@@H](C)/C=C/C=C/C=C/C=C/C=C/C=C/C=C/[C@H](O[C@@H]2O[C@H](C)[C@@H](O)[C@H](N)[C@@H]2O)C[C@@H]2O[C@](O)(C[C@@H](O)C[C@@H](O)[C@H](O)CC[C@@H](O)C[C@@H](O)CC(=O)O[C@H]1C)C[C@H](O)[C@H]2C(=O)O [AMPHOTERICIN B]
15 | 0.1 (≈ 0.375 µM) | 3.12 (≈ 11.7 µM) | 0.39 (≈ 1.46 µM) |  | O=C1c2ccccc2-c2nccc3c(Cl)cnc1c23
